Assay results as given in ChEMBL document CHEMBL1828530, “Quinonoid and phenazine compounds: synthesis and evaluation against H37Rv, rifampicin and isoniazid-resistance strains of Mycobacterium tuberculosis” (Eur J Med Chem, 2011).
pIC50: −log10 of the molar value. ≈ marks a conversion by molar mass, not a printed value.

What was measured:
PBMC = assay: Cytotoxicity against human PBMC after 72 hrs by Alamar blue assay; assay type: cell-based
Outline: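 Human peripheral blood mononuclear cells; compounds (0.048–25) in DMSO (0.1%) added 24 h after plating, then 72 h exposure. Alamar Blue absorbance read at 570 and 595 nm, medium-alone blank subtracted at each wavelength; effect expressed as percentage of control absorbance; IC50 derived.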

[1] = tested on: Mycobacterium tuberculosis; assay: Antitubercular activity against Mycobacterium tuberculosis H37Rv after 9 days by resazurin reduction assay; assay type: functional; conditions: 216 h

Compound	pIC50 (PBMC)	MIC [1]
CC(C)CCC1=C(O)C(=O)c2ccccc2C1=O	< 3.99	205 µM (≈ 50.1 µg/mL)
CC(C)CC1=C(O)C(=O)c2ccccc2C1=O	4.03	217 µM (≈ 50.1 µg/mL)
CC(C)CC1=C(O)C(=O)C2=C(CCCC2)C1=O	4.19	107 µM (≈ 25 µg/mL)
CCCC1=C(O)C(=O)c2ccccc2C1=O	4.01	462 µM (≈ 100 µg/mL)
CCCC1=C(O)C(=O)C2=C(CCCC2)C1=O	4.05	227 µM (≈ 50 µg/mL)
CC(C)=CCC1=C(OC2(CC=C(C)C)C(=O)c3ccccc3-c3nc4ccccc4nc32)C(=O)c2ccccc2C1=O (centres undefined)	< 4.35	> 180 µM
CC(C)CCc1c2[nH]c3ccccc3nc-2c2ccccc2c1=O	4.35	19.8 µM (≈ 6.26 µg/mL)
CC(C)CCc1c2[nH]c3ccccc3nc-2c2c(c1=O)CCCC2	< 4.11	9.75 µM (≈ 3.12 µg/mL)
CC(C)CCC1=C(OC2(CCC(C)C)C(=O)c3ccccc3-c3nc4ccccc4nc32)C(=O)c2ccccc2C1=O (centres undefined)	< 4.35	> 179 µM
CC(C)CCC1=C(OC2(CCC(C)C)C(=O)C3=C(CCCC3)c3nc4ccccc4nc32)C(=O)C2=C(CCCC2)C1=O (centres undefined)	< 4.35	176 µM (≈ 100 µg/mL)
CC(C)=Cc1c2[nH]c3ccccc3nc-2c2ccccc2c1=O	4.21	83.3 µM (≈ 25 µg/mL)
CC(C)Cc1c2[nH]c3ccccc3nc-2c2ccccc2c1=O	< 4.08	> 331 µM
CC(C)Cc1c2[nH]c3ccccc3nc-2c2c(c1=O)CCCC2	< 4.09	> 327 µM
CC(C)CC1=C(OC2(CC(C)C)C(=O)c3ccccc3-c3nc4ccccc4nc32)C(=O)c2ccccc2C1=O (centres undefined)	< 4.33	> 188 µM
CC(C)CC1=C(OC2(CC(C)C)C(=O)C3=C(CCCC3)c3nc4ccccc4nc32)C(=O)C2=C(CCCC2)C1=O (centres undefined)	< 4.33	92.8 µM (≈ 50 µg/mL)
C=CCC1=C(O)C(=O)c2ccccc2C1=O	< 3.93	467 µM (≈ 100 µg/mL)
C=CCc1c2[nH]c3ccccc3nc-2c2ccccc2c1=O	4.19	87.4 µM (≈ 25 µg/mL)
CCCc1c2[nH]c3ccccc3nc-2c2c(c1=O)CCCC2	< 4.07	–
C=CCC1=C(OC2(CC=C)C(=O)c3ccccc3-c3nc4ccccc4nc32)C(=O)c2ccccc2C1=O (centres undefined)	< 4.30	> 201 µM
CCCC1=C(OC2(CCC)C(=O)c3ccccc3-c3nc4ccccc4nc32)C(=O)c2ccccc2C1=O (centres undefined)	< 4.30	> 199 µM
CCCC1=C(OC2(CCC)C(=O)C3=C(CCCC3)c3nc4ccccc4nc32)C(=O)C2=C(CCCC2)C1=O (centres undefined)	< 4.31	> 196 µM
CC(C)CCC1=C(O)C(=O)C2=C(CCCC2)C1=O	4.09	101 µM (≈ 25 µg/mL)
CC(C)=CC1=C(O)C(=O)c2ccccc2C1=O	< 3.96	219 µM (≈ 50.1 µg/mL)
NNC(=O)c1ccncc1 [ISONIAZID]	–	0.145 µM (≈ 0.0199 µg/mL)
CC(C)=CCC1=C(O)C(=O)c2ccccc2C1=O [LAPACHOL]	< 3.99	207 µM (≈ 50.1 µg/mL)
CO[C@H]1/C=C/O[C@@]2(C)Oc3c(C)c(O)c4c(O)c(c(/C=N/N5CCN(C)CC5)c(O)c4c3C2=O)NC(=O)/C(C)=C\C=C\[C@H](C)[C@H](O)[C@@H](C)[C@@H](O)[C@@H](C)[C@H](OC(C)=O)[C@@H]1C [RIFAMPIN]	–	0.12 µM (≈ 0.0988 µg/mL)
